# Assay outcomes from PubChem BioAssay.
# Only some compounds are listed: those with a hit (about 9.4% of all), similar ones and a draw of the others.
# Mdm2 MdmX PPI: inhibitors of human Mdm2-MdmX association, primary screen, cell-based, luminescence, split luciferase, SaOS-2, uHTS. Protein Mdm4 (Homo sapiens) + E3 ubiquitin-protein ligase Mdm2 (Homo sapiens), …. SaOS-2 split-luciferase Mdm2/MdmX complementation. inhibition, % at 8 µM. actives 3% (n = 330,000);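 active = inhibition of at least 50% at 8 µM in the primary screen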
# Target sequence (O15151 whole entry, looked up): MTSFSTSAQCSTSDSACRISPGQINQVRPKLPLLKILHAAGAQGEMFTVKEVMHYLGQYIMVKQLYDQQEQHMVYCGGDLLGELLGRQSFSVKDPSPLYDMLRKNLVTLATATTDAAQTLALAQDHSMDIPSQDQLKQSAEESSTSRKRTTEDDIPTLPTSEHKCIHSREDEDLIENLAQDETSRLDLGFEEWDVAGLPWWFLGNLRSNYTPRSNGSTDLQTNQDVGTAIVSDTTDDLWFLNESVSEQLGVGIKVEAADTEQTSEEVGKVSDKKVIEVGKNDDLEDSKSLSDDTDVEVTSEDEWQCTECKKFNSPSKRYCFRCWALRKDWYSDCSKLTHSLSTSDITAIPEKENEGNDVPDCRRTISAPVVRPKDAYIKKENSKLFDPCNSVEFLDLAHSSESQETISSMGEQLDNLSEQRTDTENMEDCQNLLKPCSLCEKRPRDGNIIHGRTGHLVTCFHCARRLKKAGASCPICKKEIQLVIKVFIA
# Target sequence (Q00987 whole entry, looked up): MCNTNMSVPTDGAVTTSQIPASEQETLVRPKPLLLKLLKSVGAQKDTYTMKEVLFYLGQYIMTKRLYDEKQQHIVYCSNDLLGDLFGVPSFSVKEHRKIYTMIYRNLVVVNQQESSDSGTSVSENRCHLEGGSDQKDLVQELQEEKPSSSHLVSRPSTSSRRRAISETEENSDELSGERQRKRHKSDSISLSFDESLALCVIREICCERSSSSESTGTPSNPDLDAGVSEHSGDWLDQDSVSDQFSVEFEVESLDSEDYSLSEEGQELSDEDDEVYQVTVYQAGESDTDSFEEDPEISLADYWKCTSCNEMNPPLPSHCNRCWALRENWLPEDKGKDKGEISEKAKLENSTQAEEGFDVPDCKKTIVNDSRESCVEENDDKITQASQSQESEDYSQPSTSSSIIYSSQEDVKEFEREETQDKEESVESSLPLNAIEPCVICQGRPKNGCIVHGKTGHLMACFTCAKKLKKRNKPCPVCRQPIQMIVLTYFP
# SKKanGAS inh: S. pyogenes SKKanGAS growth inhibitors in kanamycin, primary screen, streptokinase expression inhibitor project, SKKanGAS strain, BacTiter-Glo luminescence; 6 h; inhibition, % at 7.5 µM; actives 1.3% (n = 300,000); AID 1662, 2009;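 active = mean replicate score, as percent of positive control median, at least 50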;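 also: strain carries kanamycin resistance gene driven by streptokinase promoter and grows in 40 µg/ml kanamycin; loss of luminescence reflects streptokinase promoter inhibition or plain growth inhibition; 0% = median of DMSO wells and 100% = positive control at its reference dose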
# T cruzi inh: inhibitors of intracellular T. cruzi growth, primary screen, luminescence, NIH3T3 host cells; inhibition, % (concentration not given with the values); actives 1.4% (n = 300,000); T. cruzi beta-gal in NIH3T3, 90 h; AID 1885, 2009;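 active = mean inhibition across valid replicates above about 55%, limit read from the data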;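 also: signal also drops with host cell toxicity which is not excluded here; 0% = plate median of DMSO wells and 100% = zero luminescence signal; higher percent means less beta-gal luminescence so fewer parasites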
#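 Read-out: Parasite load inhibition, % | Test system: Mouse NIH/3T3 fibroblasts infected with β-gal-expressing T. cruzi Tulahuen C4 | Amount: 5,000 cells/well | Medium: DMEM, 2% fetal bovine serum | Signal: GalScreen β-gal luminescence, detergent lysis, 60 min | Timing: 3 h attach, ≥90 h co-culture | Also added: Tulahuen C4 trypomastigotes, 5000/well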
# Lmaj promast: Leishmania major promastigote growth inhibition, primary screen; Leishmania major promastigotes, resazurin fluorescence viability; inhibition, % at 10 µM; actives 9% (n = 200,000); in the data active = inhibition above about 50%;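 also: promastigotes grown with compound for 44 hours at 28 °C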
# CSC inhib: cancer stem cell viability inhibitors, primary screen, luminescence. actives 1.1% (n = 300,000). cancer stem cell-like cells viability. inhibition, % at 7.5 µM; in the data active = inhibition above about 75%; tested in HMLE shEcad cells
# Beta cell apopt: inhibitors of cytokine-induced beta cell apoptosis, primary screen, luminescence. INS-1E cytokine-induced death, ATP luminescence, 48 h; percent of positive-control rescue, neutral wells zero. protection from apoptosis, % (concentration not given with the values). actives 0.8% (n = 300,000);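 active = Every replicate reaches about 75%, or at least half do and their mean reaches it too, limit read from the data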;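 also: 0% = cytokine-treated negative control wells and 100% = positive control rescue; higher means more ATP so stronger rescue from cytokine killing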
# Mdm2 MdmX conf: Mdm2-MdmX complex disruptors, retested hits, confirmation, luminescence, single concentration. Mdm2-MdmX binding, luminescent assay. shares compounds with Mdm2 MdmX PPI. actives 55% (n = 10,000). inhibition, % at 8 µM. AID 489028, 2010; in the data active = inhibition above about 40%
# Full FLuc ctr: full-length luciferase signal inhibition, confirmation, counter-screen for Mdm2/MdmX interaction inhibitor project, cell-based, single concentration, SaOS-2. shares compounds with Mdm2 MdmX PPI. SaOS-2 full-length luciferase counterscreen, luminescence. inhibition, % at 8 µM. actives 77% (n = 6,200). AID 504607, 2011;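 active = mean inhibition at 8 µM reaching about 37%, which flags the compound as non-specific, limit read from the data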;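 also: p53-null SaOS-2 cells with luciferase driven by a doxycycline-inducible promoter; compound on cells about two nights before reading with doxycycline added after day one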
# An asterisk follows results filed as active; / = not tested or not shown.
SMILES,Mdm2 MdmX PPI,SKKanGAS inh,T cruzi inh,Lmaj promast,CSC inhib,Beta cell apopt,Mdm2 MdmX conf,Full FLuc ctr
COC(=O)C1=C(c2ccc(F)cc2OCc2ccccc2)C[C@@H]2CC[C@H]1N2C(=O)NCc1ccc(Br)cc1,45.2,/,/,/,28.2,-1.0,/,/
CCCCCSc1cc(OC)c(CCNC)cc1OC,52.7*,2.9,44.7,100.3*,29.7,45.4,5.2,/
COC(=O)C1=C(c2cc3ccccc3s2)C[C@@H]2CC[C@H]1N2C(=O)NCCNC(C)=O,1.1,-0.4,-7.7,/,-3.5,-6.0,/,/
Cn1cc(C(=O)NCc2ccccc2)c2ccccc21,-34.4,-2.7,-7.2,1.4,-1.5,-4.2,/,/
O=C(C1CCC(=O)N1Cc1ccccc1Cl)N1CCC2(CC1)OCCO2 (stereo unspecified),-26.4,-1.0,-6.6,-4.5,/,3.3,/,/
Cc1c(C(=O)c2cccc3ccccc23)c2cccc3c2n1[C@H](CN1CCOCC1)CO3,91.5*,27.6,72.3*,/,100.1*,/,57.4*,93.5*
CC[C@@]1(O)C(=O)OCc2c1cc1n(c2=O)Cc2cc3c(NC(=O)CN)cccc3nc2-1,83.7*,14.1,-32.7,/,108.3*,71.3,78.8*,56.9*
COC(=O)C1=C(c2ccccc2OCc2ccccc2)C[C@@H]2CC[C@H]1N2C(=O)NCc1ccc(N(C)C)cc1,61.6*,/,/,/,47.5,-4.7,0.9,/
Cc1cc(C)n(-c2ccc(NN=C(C#N)C#N)cc2)n1,62.4*,12.2,10.4,/,31.9,-11.8,58.5*,57.2*
COc1ccc(CN2CCNCC2)cc1,-11.0,0.8,1.3,/,-1.9,-2.4,/,/
COc1cc(/C=C(/C)[N+](=O)[O-])ccc1OCc1ccccc1Cl,94.5*,/,61.4*,100.2*,77.5*,92.4*,100.2*,51.4*
Cc1nn(Cc2ccccc2)c(C)c1C(=O)OCC(=O)Nc1cccc(S(N)(=O)=O)c1,-5.0,-5.3,9.2,5.3,10.5,1.5,/,/
COC(=O)C1=C(c2ccc3ccccc3c2)C[C@@H]2CC[C@H]1N2C(=O)NCc1ccc(C(F)(F)F)cc1,19.3,/,/,/,49.9,6.6,/,/
O=C(CCCN1CCC2(CC1)C(=O)NCN2c1ccccc1)c1ccc(F)cc1,62.6*,12.7,-10.7,1.4,7.7,-3.3,15.9,/
COc1ccccc1CNC(=O)CCC(=O)N1C[C@H]2C[C@@H](C1)c1cccc(=O)n1C2,-21.7,5.5,-13.0,/,-6.0,/,/,/
CCc1ccc(NC(=O)CCNC(=O)N2C[C@H]3C[C@@H](C2)c2cccc(=O)n2C3)cc1,-11.1,0.0,1.2,/,-2.8,/,/,/
N#CC1=C(N)Oc2c(c(=O)sc3ccccc23)C1c1cccnc1 (stereo unspecified),52.1*,-0.4,76.8*,81.1*,51.4,24.8,60.4*,56.5*
CCCCCCCSc1cc(OC)c(CCNC)cc1OC,52.6*,1.1,20.2,100.5*,41.2,-1.9,25.6,/
N#CC(C#N)=NNc1ccc(-n2ccc(C(F)(F)F)n2)cc1,93.9*,31.0,41.8,/,64.3,101.6*,73.1*,31.2
Cc1ccc2c(c1)cc1c(=O)n(CC(=O)N3CCC4(CC3)OCCO4)nc(C)n12,3.1,-6.2,-10.1,/,-8.3,-3.0,/,/
CC(=O)/C=C/c1ccccc1,-8.4,/,/,/,/,/,/,/
N/C(=N\[N+](=O)[O-])N/N=C/c1ccc(O)cc1,7.0,-20.5,-3.3,-0.5,-2.4,-4.3,/,/
OC(CN1CC=C(c2ccccc2)CC1)c1ccccc1 (stereo unspecified),5.5,-4.1,4.1,/,-2.0,7.1,/,/
S=C=Nc1cccc(C2(N3CCCCC3)CCCCC2)c1,69.3*,/,/,/,5.0,-0.9,22.8,/
C1=NCCc2c1[nH]c1ccccc21,52.4*,8.4,27.2,/,-4.4,/,-54.1,/
SMILES,Mdm2 MdmX PPI,SKKanGAS inh,T cruzi inh,Lmaj promast,CSC inhib,Beta cell apopt,Mdm2 MdmX conf,Full FLuc ctr
C=C(C=O)CC1CC(O)[C@]2(C)OC3CC4OC5C[C@]6(C)O[C@]7(C)CCC8OC9C[C@]%10(C)OC%11C(C)=CC(=O)OC%11CC%10OC9C[C@@H](C)C8OC7CC6O[C@]5(C)CC5OC5C4OC3CC2O1 (stereo partly specified),98.9*,25.9,45.6,100.5*,9.0,100.6*,100.0*,0.7
C/C=C(\C)C(=O)N[C@@H](c1ccccc1)[C@@H](O)C(=O)O[C@H]1C[C@@]2(O)[C@@H](OC(=O)c3ccccc3)C3[C@](C)(C(=O)[C@H](O)C(=C1C)C2(C)C)[C@@H](O)C[C@H]1OC[C@@]31OC(C)=O (stereo partly specified),53.3*,0.6,53.1,/,62.9,/,64.8*,41.0*
O=C(Cc1ccccc1)OCC(=O)c1ccccc1,19.3,-2.9,-13.6,/,-5.7,-3.3,/,/
COC(=O)C1=C(c2ccc(-c3ccccc3)c(F)c2)C[C@@H]2CC[C@H]1N2C(=O)NC1CCCCC1,69.2*,/,/,/,41.8,21.8,41.3*,64.0*
COc1ccc(C)cc1NC1=NC(C)(C)CS1,10.3,-8.0,-9.0,19.6,-4.7,-4.3,/,/
COC(=O)C1=C(c2ccc(F)cc2OCc2ccccc2)C[C@@H]2CC[C@H]1N2C(=O)NCc1cccc(C(F)(F)F)c1,23.8,/,/,/,18.6,-2.2,/,/
CN1CCN(c2ccc(C(F)(F)F)cc2N)CC1,0.8,3.3,43.3,3.6,-0.1,-0.2,/,/
COC(=O)C1=C(c2ccc(OCc3ccccc3)cc2)C[C@@H]2CC[C@H]1N2C(=O)NC1CCN(Cc2ccccc2)CC1,85.5*,/,/,/,48.3,78.1*,53.8*,61.6*
CC(=NCc1ccc2c(c1)OCO2)c1c(O)n(-c2ccccc2)c(=O)[nH]c1=O,15.5,-2.2,12.7,/,19.6,/,/,/
COC(=O)C1=C(c2ccc(F)cc2OCc2ccccc2)C[C@@H]2CC[C@H]1N2C(=O)NCCOc1ccccc1Cl,57.2*,/,/,/,22.7,3.7,29.2,/
COc1ccccc1/C=C1\C(=O)NC(=S)N(c2ccccc2)C1=O,26.2,1.1,-15.5,/,-1.5,-3.9,/,/
